Experimental findings from ChEMBL document CHEMBL4330070, “Design and synthesis of novel pyrimidine derivatives as potent antitubercular agents” (Eur J Med Chem, 2019) are described below.

Calls of active or inactive are those of the source. The rule behind the calls is not given here. A value given as a limit tells only on which side of the number the result lay.

For data set [1], the system named is Mycobacterium tuberculosis. The data set can be described thus: Antimicrobial activity against autoluminescent Mycobacterium tuberculosis H37Ra assessed as test compound concentration causing ratio of drug treated RLU/untreated RLU less than 10% measured every day up to 6 days by luminometric method. Type of data set: functional. Conditions: 144 h. The method, boiled down:
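Autoluminescent marker-free H37Ra (UAIRa) grown in 7H9 with OADC and 0.05% Tween 80 until RLU exceeded 5 million/mL, then diluted to 10,000-50,000 RLU/mL in 7H9 without Tween 80. Compounds tested as 2-fold dilutions from 100 to 0.625 µg/mL, with DMSO 2% and rifampicin 1 µg/mL controls. RLU read daily to day 6. MIC is the lowest concentration giving RLU drug/DMSO below 10%.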

A short description of data set [2]: Toxicity in Balb/c mouse infected with Mycobacterium tuberculosis H37Ra assessed as mouse death at 200 mg/kg administered daily via gavage for 5 days. Conditions: in vivo, po, 120 h. The class given is organism-based. The method, boiled down:
(§1)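 Female BALB/c mice aged 4-5 weeks infected by tail vein with autoluminescent H37Ra, four per group. Gavage daily from day 0 to day 5 in 0.5% CMC-Na vehicle. Deaths recorded over the 6-day treatment period and reported as percent survival.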

For data set [3], the system named is Mycobacterium tuberculosis. Kind of data set: Antimicrobial activity against autoluminescent Mycobacterium tuberculosis H37Ra infected in BALB/c mouse assessed as reduction in bacterial burden in lung at 200 mg/kg administered daily via gavage for 5 days and measured on day 6 by luminometric method. The class given is functional, organism-based. The method, boiled down:
(§2)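 Mice grouped by similar RLU, four per group. Dosed by gavage daily from day 0 to day 5 in 0.5% CMC-Na, with vehicle, RIF 10 mg/kg and PZA 150 mg/kg controls. Lung or spleen burden read as log10 RLU, mean ± SD.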

The test system of data set [4] is Mycobacterium tuberculosis. The data set can be described thus: Synergistic antimicrobial activity against autoluminescent Mycobacterium tuberculosis H37Ra assessed as test compound concentration causing ratio of drug treated RLU/untreated RLU less than 10% by measuring FICI at 0.0625 to 2 times MIC after 7 days in presence of sulfamethoxazole by luminometric method. Type of data set: functional. The method, boiled down: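 Exponential-phase UAIRa in 7H9 without Tween 80 at 10,000-50,000 RLU/mL. Compound at 2-fold dilutions from 2×MIC to MIC/16, each combined with sulfamethoxazole at 16, 8, 4 or 2 µg/mL, with a 2% DMSO control. RLU read after 7 days at 37 °C. MIC taken as RLU drug/DMSO below 10%. FICI is the sum of MIC in combination over MIC alone for each drug.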

Data set [5] deals with Mycobacterium tuberculosis. The data set can be described thus: Antimicrobial activity against autoluminescent Mycobacterium tuberculosis H37Ra infected in BALB/c mouse assessed as reduction in bacterial burden in spleen at 200 mg/kg administered daily via gavage for 5 days and measured on day 6 by luminometric method. Type of data set: functional, organism-based. A digest of the protocol: as §2

Data set [6] is described as follows: Toxicity in Balb/c mouse infected with Mycobacterium tuberculosis H37Ra assessed as mouse death at 100 mg/kg administered daily via gavage for 5 days. Type of data set: organism-based. Conditions: in vivo, po, 120 h. The method, boiled down:
as §1

Data set [7] is described as follows: Toxicity in Balb/c mouse infected with Mycobacterium tuberculosis H37Ra assessed as mouse death at 300 mg/kg administered daily via gavage for 5 days. Type of data set: organism-based. Conditions: in vivo, po, 120 h. A digest of the protocol:
as §1

In data set [8] the test system is Mycobacterium tuberculosis. Kind of data set: Antimicrobial activity against autoluminescent Mycobacterium tuberculosis H37Ra infected in BALB/c mouse assessed as reduction in bacterial burden in spleen at 100 to 300 mg/kg administered daily via gavage for 5 days and measured on day 6 by luminometric method. Type of data set: functional. The method, boiled down:
as §2

In data set [9] the test system is Mycobacterium tuberculosis. Kind of data set: Antimicrobial activity against autoluminescent Mycobacterium tuberculosis H37Ra infected in BALB/c mouse assessed as reduction in bacterial burden in lung at 100 to 300 mg/kg administered daily via gavage for 5 days and measured on day 6 by luminometric method. The class given is functional. A digest of the protocol:
as §2

Data set [10] deals with Mycobacterium tuberculosis. The data set can be described thus: Antimicrobial activity against autoluminescent Mycobacterium tuberculosis H37Ra infected in BALB/c mouse assessed as reduction in bacterial burden in lung at 300 mg/kg administered daily via gavage for 5 days and measured on day 6 by luminometric method. The class given is functional. The method, boiled down: as §2

Data set [11] concerns Mycobacterium tuberculosis. The data set can be described thus: Antimicrobial activity against autoluminescent Mycobacterium tuberculosis H37Ra infected in BALB/c mouse assessed as reduction in bacterial burden in spleen at 300 mg/kg administered daily via gavage for 5 days and measured on day 6 by luminometric method. The class given is functional, organism-based. The method, boiled down: as §2

As for `COc1ccc(CCNc2nc(Nc3cc(C)c(C4CCNCC4)cc3OC(C)C)ncc2Cl)cc1`, the MIC in [1] was 5 µM. In [2], the Activity result is given as “Toxic”. Further, the result in data set [3] and in data set [5] was inactive. For the same compound, in [4], the “fractional inhibitory concentration index (FICI)” value amounted to 1.24.
Regarding `Cc1cc(Nc2ncc(Cl)c(Nc3ccc4ccccc4c3)n2)c(OC(C)C)cc1C1CCNCC1`, the MIC in [1] stood at 10 µM.
Turning to `CC(C)S(=O)(=O)c1ccccc1Nc1nc(Nc2ccc(C#N)c(F)c2)ncc1Cl`, in [1], the MIC was > 200 µM.
On the same count and under the same terms, the value for `Cc1cc(Nc2ncc(Cl)c(NC34CC5CC(CC(C5)C3)C4)n2)c(OC(C)C)cc1C1CCNCC1` was 20 µM; that for `Cc1cc(Nc2ncc(Cl)c(NCCc3cccs3)n2)c(OC(C)C)cc1C1CCNCC1` was 10 µM; that for `CC(C)S(=O)(=O)c1ccccc1Nc1nc(Nc2ccc(Cl)cc2)ncc1Cl` was > 200 µM.
The same measure, in the same setting: next, `COc1ccc(Nc2ncc(Cl)c(Nc3ccccc3S(=O)(=O)C(C)C)n2)cc1`: > 200 µM.
Take `Cc1cc(Nc2ncc(Cl)c(Nc3cccc4ccccc34)n2)c(OC(C)C)cc1C1CCNCC1`: the MIC in data set [1] came out at 5 µM. For the same compound, the Activity entry is reported as “Non-Toxic” in data set [6], “Non-Toxic” in data set [7], 0.5 log10RLU in data set [8] and 2 log10RLU in data set [9]. Further, in [4], the “fractional inhibitory concentration index (FICI)” value is listed as 0.74.
For the compound `Cc1cc(Nc2ncc(Cl)c(Nc3ccc(C(N)=O)cc3)n2)c(OC(C)C)cc1C1CCNCC1`, the MIC in [1] was determined as 20 µM.
On to `Cc1cc(Nc2ncc(Cl)c(NCc3ccccc3)n2)c(OC(C)C)cc1C1CCNCC1`, for which the MIC in data set [1] worked out at 10 µM.
As for `Cc1cc(Nc2ncc(Cl)c(NCCc3ccccc3)n2)c(OC(C)C)cc1C1CCNCC1`, the MIC in [1] stood at 5 µM. Also, the Activity result in [7] and in [2] was “Non-Toxic” each time. For the same compound, the outcome in [3] and in data set [5] was Active. The “fractional inhibitory concentration index (FICI)” value in data set [4] was found to be 0.74.
As for `CC(C)S(=O)(=O)c1ccccc1Nc1nc(Nc2ccccc2OCCCN2CCOCC2)ncc1Cl`, the MIC in data set [1] is > 150 µM.
On the same count and under the same terms, next, `Cc1cc(Nc2ncc(Cl)c(Nc3ccc(O)cc3)n2)c(OC(C)C)cc1C1CCNCC1`: 10 µM.
For `Cc1cc(Nc2ncc(Cl)c(Nc3cc(C(F)(F)F)cc(C(F)(F)F)c3)n2)c(OC(C)C)cc1C1CCNCC1`, the MIC in [1] turned out to be 17 µM.
Still for that read-out and setting: next, `CC(C)S(=O)(=O)c1ccccc1Nc1nc(NCCc2ccc(Br)cc2)ncc1Cl`: > 150 µM; `Cc1cc(Nc2ncc(Cl)c(NCCc3ccc(F)cc3)n2)c(OC(C)C)cc1C1CCNCC1`: 10 µM.
On the same count and under the same terms, next, `CC(C)S(=O)(=O)c1ccccc1Nc1nc(Nc2ccccc2C#N)ncc1Cl`: > 200 µM.
Take `CC(C)S(=O)(=O)c1ccccc1Nc1nc(Nc2ccccc2O)ncc1Cl`: the MIC in data set [1] was > 200 µM.
Still for that read-out and setting: the value for `Cc1cc(Nc2ncc(Cl)c(Nc3cccc(-c4ccccc4)c3)n2)c(OC(C)C)cc1C1CCNCC1` was 19 µM; that for `Cc1cc(Nc2ncc(Cl)c(Nc3ccccc3S(=O)(=O)C(C)C)n2)c(OC(C)C)cc1N1CCOCC1` was > 150 µM.
On the same count and under the same terms, next, `Cc1cc(NS(=O)(=O)c2ccc(N)cc2)no1` [SULFAMETHOXAZOLE]: 67 µM; `Cc1cc(Cc2ncc(Cl)c(NCCc3ccc(O)cc3)n2)c(OC(C)C)cc1C1CCNCC1`: 10 µM; `Cc1cc(Nc2ncc(Cl)c(N[C@H](C)c3ccccc3)n2)c(OC(C)C)cc1C1CCNCC1`: 10 µM.
Same read-out and setting: the value for `Cc1cc(Nc2ncc(Cl)c(Nc3ccccc3S(=O)(=O)C(C)C)n2)c(OC(C)C)cc1N1CCN(C)CC1` was 18 µM.
With `Cc1cc(Nc2ncc(Cl)c(Nc3ccccc3S(=O)(=O)C(C)C)n2)c(OC(C)C)cc1N1CCNCC1`, the MIC in data set [1] amounted to 9 µM.
Still for that read-out and setting: next, `Cc1cc(Nc2ncc(Cl)c(NC3CCCCC3)n2)c(OC(C)C)cc1C1CCNCC1`: 11 µM.
For `Cc1cc(Nc2ncc(Cl)c(Nc3ccccc3S(=O)(=O)C(C)C)n2)c(OC(C)C)cc1C1CCNCC1` [CERITINIB], the MIC in data set [1] came out at 9 µM. Further, the Activity in data set [10] is on record as 1 log10RLU; in data set [7], “Toxic”. Further, in data set [11], the outcome was inactive. Besides, the “fractional inhibitory concentration index (FICI)” value in data set [4] was determined as 0.74.
In the case of `COc1ccc(-c2cc(Nc3nc(Nc4cc(C)c(C5CCNCC5)cc4OC(C)C)ncc3Cl)ccc2OC)cc1`, in [1], the MIC was found to be 17 µM.
Same read-out and setting: next, `CC(C)S(=O)(=O)c1ccccc1Nc1nc(Nc2ccc(C(N)=O)cc2)ncc1Cl`: > 200 µM; `COc1ccc(Nc2nc(Nc3cc(C)c(C4CCNCC4)cc3OC(C)C)ncc2Cl)cc1Br`: 9 µM; `Cc1cc(Nc2ncc(Cl)c(Nc3ccccc3O)n2)c(OC(C)C)cc1C1CCNCC1`: ≤ 10 µM.
Consider `Cc1cc(Nc2ncc(Cl)c(NC(C)(C)Cc3ccc4ccccc4c3)n2)c(OC(C)C)cc1C1CCNCC1`, for which the MIC in data set [1] came out at 18 µM.
Still for that read-out and setting: next, `Cc1cc(Nc2ncc(Cl)c(N3CCCc4ccccc43)n2)c(OC(C)C)cc1C1CCNCC1`: 20 µM.

One may read the MIC as the lowest concentration that inhibits growth of the organism.
